Assays:
[1] = tested on: Mus musculus; assay: In vivo antinociceptive activity in mouse tail flick test following p.o. administration.; type: functional
[2] = tested on: Mus musculus; assay: In vivo antinociceptive activity using mouse tail flick test, subcutaneous administration; type: functional
[3] = tested on: Mus musculus; assay: Phenyl-p-benzoquinone-induced abdominal constriction after subcutaneous administration in mouse (in vivo); type: functional, Abdomen
Procedure, shortened: (§1)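 Mice given test agent subcutaneously, with 10 animals per dose, then challenged with phenyl-p-benzoquinone. Abdominal constrictions counted over an 8-min observation period. Percentage inhibition calculated as 1 − (T/C) × 100, with T the treated-group mean and C the control-group mean count.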

[4] = target: Mu-type opioid receptor (Cavia porcellus, UniProt P97266); assay: Affinity for opioid receptor mu sites
[5] = target: Kappa-type opioid receptor (Cavia porcellus, UniProt P41144); assay: Displacement of [3H]-BRL 52537 from opioid receptor kappa site in guinea pig
[6] = tested on: Mus musculus; assay: Concentration required for 50% inhibition of abdominal constrictions by phenyl-p-benzoquinone-induced abdominal constriction given sc in mouse.; type: functional, Abdomen; procedure, shortened: as §1
[7] = Mus musculus, Tail, po, read-out: ED50
[8] = Mus musculus, Tail, sc, read-out: ED50
[9] = Mus musculus, Abdomen, sc, read-out: ED50

Mu-type opioid receptor, sequence (P97266 whole entry): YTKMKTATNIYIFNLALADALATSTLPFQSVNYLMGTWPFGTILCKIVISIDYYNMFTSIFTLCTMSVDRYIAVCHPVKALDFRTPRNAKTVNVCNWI
Kappa-type opioid receptor, sequence (P41144 whole entry): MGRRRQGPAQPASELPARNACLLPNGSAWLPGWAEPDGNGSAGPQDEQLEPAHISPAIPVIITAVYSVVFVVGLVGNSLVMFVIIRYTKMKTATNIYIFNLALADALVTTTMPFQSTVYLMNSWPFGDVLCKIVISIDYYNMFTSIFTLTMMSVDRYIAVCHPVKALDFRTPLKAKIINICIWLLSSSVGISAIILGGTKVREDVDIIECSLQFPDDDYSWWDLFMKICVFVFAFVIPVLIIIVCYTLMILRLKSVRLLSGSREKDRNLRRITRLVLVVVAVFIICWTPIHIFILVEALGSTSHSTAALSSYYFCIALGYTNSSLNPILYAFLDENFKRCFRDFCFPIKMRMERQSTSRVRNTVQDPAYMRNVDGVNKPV

| Compound | ED50 [1, 7] | ED50 [2, 8] | Ki [4] | Ki [5] | further results |
| --- | --- | --- | --- | --- | --- |
| O=C(Cc1ccc(Cl)c(Cl)c1)N1CCc2ccccc2C1CN1CCCC1.O=C(O)C(O)C(O)C(=O)O (stereo not drawn) |  |  |  |  | ED50 [1]: 0.544 µM/kg; ED50 [2]: 0.02 µM/kg; ED50 [3]: 0.017 µM/kg |
| O=C(Cc1ccc(C(F)(F)F)cc1)N1CCc2sccc2C1CN1CCCCC1 (stereo not drawn) | 4.65 µmol/kg | 0.125 µmol/kg | 420 nM | 0.6 nM | ED50 [3, 9]: 0.024 µmol/kg |
| O=C(Cc1ccc(Cl)c(Cl)c1)N1CCc2c([nH]c3ccccc23)C1CN1CCCC1 (stereo not drawn) |  | > 20 µmol/kg | > 1000 nM | > 100 nM |  |
| O=C(Cc1ccc(Cl)c(Cl)c1)N1CCc2[nH]c3ccccc3c2C1CN1CCCC1 (stereo not drawn) |  | > 20 µmol/kg | > 1000 nM | 100 nM |  |
| O=C(Cc1ccc(C(F)(F)F)cc1)N1CCCC[C@H]1CN1CCCC1 | 3.29 µmol/kg | 0.0373 µmol/kg | 2340 nM | 0.64 nM | ED50 [3, 9]: 0.099 µmol/kg |
| O=C(Cc1ccc(Cl)c(Cl)c1)N1CCc2ccccc2C1CN1CCCC1 (stereo not drawn) | 0.626 µmol/kg | 0.036 µmol/kg |  |  | ED50 [3, 9]: 0.025 µmol/kg |
| O=C(Cc1ccc(Cl)c(Cl)c1)N1CCCC[C@H]1CN1CCCC1 | 2.49 µmol/kg | 0.135 µmol/kg |  | 0.31 nM | ED50 [3, 9]: 0.056 µmol/kg |
| O=C(Cc1ccc(Cl)c(Cl)c1)N1CCc2ccccc2C1CN1CCCCCC1 (stereo not drawn) |  | 0.267 µmol/kg |  |  | ED50 [3, 9]: 0.083 µmol/kg |
| O=C(Cc1ccc(Cl)c(Cl)c1)N1CCc2sccc2C1CN1CCCCC1 (stereo not drawn) | 2.75 µmol/kg | 0.096 µmol/kg | 445 nM | 0.47 nM | ED50 [3, 9]: 0.024 µmol/kg |
| O=C(Cc1ccc(Cl)c(Cl)c1)N1CCc2ccsc2C1CN1CCCC1 (stereo not drawn) | 1.59 µmol/kg | 0.073 µmol/kg | 47 nM | 0.46 nM |  |
| O=C(Cc1ccc(Cl)c(Cl)c1)N1Cc2ccccc2CC1CN1CCCC1 (stereo not drawn) |  | 8.23 µmol/kg |  |  |  |
| O=C(Cc1ccc(Cl)c(Cl)c1)N1CCc2sccc2C1CN1CCCC1 (stereo not drawn) | 0.945 µmol/kg | 0.018 µmol/kg | 47.2 nM | 0.22 nM |  |
| O=C(Cc1ccc(Cl)c(Cl)c1)N1c2ccccc2CCC1CN1CCCC1 (stereo not drawn) |  | > 20 µmol/kg |  |  |  |
| O=C(Cc1ccc(Cl)c(Cl)c1)N1CCc2ccccc2C1CN1CCC1 (stereo not drawn) |  | 23.2 µmol/kg |  |  |  |
| CN(C)CC1c2ccccc2CCN1C(=O)Cc1ccc(Cl)c(Cl)c1.Cl (racemic) | 2.88 µmol/kg | 0.099 µmol/kg |  |  | ED50 [6]: 0.127 µM/kg |
| O=C(Cc1ccc([N+](=O)[O-])cc1)N1CCc2ccccc2C1CN1CCCC1 (racemic) | 0.409 µmol/kg | 0.038 µmol/kg |  |  |  |

| Compound | ED50 [1, 7] | ED50 [2, 8] | Ki [4] | Ki [5] | further results |
| --- | --- | --- | --- | --- | --- |
| O=C(Cc1ccccc1[N+](=O)[O-])N1CCc2ccccc2C1CN1CCCC1 (racemic) |  | > 21 µmol/kg |  |  |  |
| O=C(Cc1ccc(C(F)(F)F)cc1)N1CCc2ccccc2C1CN1CCCC1 (racemic) | 0.467 µmol/kg | 0.074 µmol/kg |  |  | ED50 [6, 9]: 0.027 µmol/kg |
| O=C(Cc1ccc(Cl)c(Cl)c1)N1CCc2ccccc2C1CN1CCCCCCC1 (racemic) |  | > 22 µmol/kg |  |  |  |
| O=C(Cc1ccc(Br)cc1)N1CCc2ccccc2C1CN1CCCC1 (racemic) |  | 0.07 µmol/kg |  |  |  |
| C=CCN(C)CC1c2ccccc2CCN1C(=O)Cc1ccc(Cl)c(Cl)c1 (racemic) | 6.88 µmol/kg | 0.521 µmol/kg |  |  |  |
| CCCN(CCC)CC1c2ccccc2CCN1C(=O)Cc1ccc(Cl)c(Cl)c1 (racemic) |  | > 23 µmol/kg |  |  |  |
| CN(CC1CC1)CC1c2ccccc2CCN1C(=O)Cc1ccc(Cl)c(Cl)c1 (racemic) |  | 3.39 µmol/kg |  |  |  |
| CCN(CC)CC1c2ccccc2CCN1C(=O)Cc1ccc(Cl)c(Cl)c1 (racemic) | 3.37 µmol/kg | 0.264 µmol/kg |  |  |  |
| O=C(Cc1ccc(Cl)c(Cl)c1)N1CCc2ccccc2C1CN1CCCCC1 (racemic) | 5.16 µmol/kg | 0.359 µmol/kg |  |  | ED50 [3, 9]: 0.101 µmol/kg |
| O=C(Cc1cccc([N+](=O)[O-])c1)N1CCc2ccccc2C1CN1CCCC1 (racemic) | 5.26 µmol/kg | 0.105 µmol/kg |  |  |  |
| CNCC1c2ccccc2CCN1C(=O)Cc1ccc(Cl)c(Cl)c1 (racemic) |  | > 28 µmol/kg |  |  |  |
| CCO.CN(C)CC1c2ccccc2CCN1C(=O)Cc1ccc(Cl)c(Cl)c1.O=C(O)C(O)C(O)C(=O)O (single isomer, unassigned; (-)) |  |  | 293 nM | 0.51 nM | ED50 [1]: 2.199 µM/kg; ED50 [2]: 0.075 µM/kg; ED50 [6]: 0.042 µM/kg |
| O=C(Cc1ccc(C(F)(F)F)cc1)N1CCc2ccccc2C1CN1CCCCC1 (single isomer, unassigned; (-)) | 3.84 µmol/kg | 0.168 µmol/kg | 231 nM | 0.62 nM | ED50 [6, 9]: 0.06 µmol/kg |
| O=C(Cc1ccc(C(F)(F)F)cc1)N1CCc2ccccc2[C@H]1CN1CCCC1 (stereo in doubt; 30) | 0.25 µmol/kg |  | 10.7 nM | 0.24 nM | ED50 [2]: 0.032 µM/kg; ED50 [6, 9]: 0.015 µmol/kg |
| CN1CC[C@]23c4c5ccc(O)c4O[C@H]2[C@@H](O)C=C[C@H]3[C@H]1C5 [MORPHINE] | 32.6 µmol/kg |  |  |  |  |

Source: ChEMBL document CHEMBL1125862, “(1S)-1-(aminomethyl)-2-(arylacetyl)-1,2,3,4-tetrahydroisoquinoline and heterocycle-condensed tetrahydropyridine derivatives: members of a novel class of very potent kappa opioid analgesics” (J Med Chem, 1991)
